A short description of data set [1]: Solubility in aqueous solution. Type of data set: physicochemical. Particulars: observation.
The target of data set [2] is T1, recombinant dg-Bcan protein (Homo sapiens, UniProt Q96GW7).
T1 sequence (Q96GW7 23-911): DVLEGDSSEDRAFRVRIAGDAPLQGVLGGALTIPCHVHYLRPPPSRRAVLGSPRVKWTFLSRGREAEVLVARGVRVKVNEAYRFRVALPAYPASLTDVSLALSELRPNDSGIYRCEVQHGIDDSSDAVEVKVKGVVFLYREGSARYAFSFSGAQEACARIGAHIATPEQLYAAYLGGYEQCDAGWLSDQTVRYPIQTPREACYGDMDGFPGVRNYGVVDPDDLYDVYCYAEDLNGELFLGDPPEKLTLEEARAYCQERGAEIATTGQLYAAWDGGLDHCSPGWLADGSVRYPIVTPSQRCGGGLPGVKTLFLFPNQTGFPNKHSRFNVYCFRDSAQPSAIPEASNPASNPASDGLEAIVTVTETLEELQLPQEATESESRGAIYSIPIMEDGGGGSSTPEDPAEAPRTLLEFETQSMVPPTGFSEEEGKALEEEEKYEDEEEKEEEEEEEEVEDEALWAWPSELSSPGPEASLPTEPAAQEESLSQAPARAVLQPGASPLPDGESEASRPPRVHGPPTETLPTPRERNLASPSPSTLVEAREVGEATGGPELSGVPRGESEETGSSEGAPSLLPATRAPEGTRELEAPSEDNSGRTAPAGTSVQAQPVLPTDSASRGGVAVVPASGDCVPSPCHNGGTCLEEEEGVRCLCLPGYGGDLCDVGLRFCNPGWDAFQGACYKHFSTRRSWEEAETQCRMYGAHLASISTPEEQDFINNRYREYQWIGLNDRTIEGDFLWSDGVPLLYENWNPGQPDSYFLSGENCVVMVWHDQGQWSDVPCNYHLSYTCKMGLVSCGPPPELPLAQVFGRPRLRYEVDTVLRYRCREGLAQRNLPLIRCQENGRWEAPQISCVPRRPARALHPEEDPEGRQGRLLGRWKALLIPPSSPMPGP
The data set can be described thus: Octet binding kinetics analysis, recombinant dg-Bcan. Particulars: Octet RED. In a few lines:
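Binding kinetics of test peptides measured by biolayer interferometry (Octet RED384) against recombinant human brevican, deglycosylated before use and held in PBS with 0.1 mM EDTA, pH 6.8. Fully glycosylated Bcan served as a comparison protein. The run used working buffer (0.9% NaCl irrigation, 0.05% Tween) with 1000 rpm agitation at 30°C. KD and Rmax came from a one-site specific binding non-linear regression fit.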

On to BTP-2, for which, in data set [1], the “solubility in aqueous solution” value is “insoluble and precipitated in aqueous solution”.
With Scr-7, the “dg-Bcan protein binding” value in data set [2] is on record as “did not exhibit dg-Bcan protein binding”.
